Measured values: ChEMBL document CHEMBL3272149, “Synthesis and antibacterial activity of some derivatives of tolypomycinone. Relationship between structure and activity in ansamycins” (J Med Chem, 1977)
In brackets after ≈: the same amount, converted by molar mass. Activity calls are given as the source filed them. The rule behind the calls is not given here.

Columns and labels:
[1] = system: Escherichia coli; experiment: Antibacterial activity against Escherichia coli MC/35 assessed as inhibition of visible growth after 24 hrs by serial dilution method; format: functional; settings: MC/35, 24 h
[2] = system: Salmonella enterica subsp. enterica serovar Paratyphi B; experiment: Antibacterial activity against Salmonella paratyphi B 0248 K assessed as inhibition of visible growth after 24 hrs by serial dilution method; format: functional
Method in brief: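 Broth tube serial dilution in Brain Heart Infusion medium; inoculum 10^6 cells/mL; incubation 24 h at 35 °C; MIC taken as the lowest antibiotic concentration that prevented visible growth.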

[3] = system: Klebsiella pneumoniae; experiment: Antibacterial activity against Klebsiella pneumoniae Ottaviani assessed as inhibition of visible growth after 24 hrs by serial dilution method; format: functional
[4] = system: Staphylococcus aureus; experiment: Antibacterial activity against Staphylococcus aureus 209 P(FDA) assessed as inhibition of visible growth after 24 hrs by serial dilution method; format: functional
[5] = system: Staphylococcus aureus; experiment: Antibacterial activity against Staphylococcus aureus 209 P(FDA) assessed as inhibition of visible growth in simulated gastric juice at pH 1.3 after 1 to 4 hrs by serial dilution method; format: functional, organism-based
Method in brief: (§1)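 Compound dissolved in simulated gastric juice (pH 1.3) or simulated intestinal juice (pH 8.3). Samples were withdrawn at 1, 2 and 4 h and assayed for residual inhibitory activity against Staphylococcus.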

[6] = Stability in simulated intestinal juice at pH 8.3; format: ADME; settings: simulated gi fluid; method in brief: as §1
[7] = system: Staphylococcus aureus; experiment: Antibacterial activity against Staphylococcus aureus 209 P(FDA) assessed as inhibition of visible growth in simulated intestinal juice at pH 8.3 after 1 to 4 hrs by serial dilution method; format: functional, organism-based; method in brief: as §1
[8] = Stability in simulated gastric juice at pH 1.3; format: ADME; settings: simulated gi fluid; method in brief: as §1

Compound | MIC [1] [µg/mL] | MIC [2] [µg/mL] | MIC [3] [µg/mL] | MIC [4] [µg/mL] | inhibition [5] | Stability [6] | inhibition [7] | Stability [8]
CO[C@H]1/C=C/O[C@@]2(C)Oc3c(C)c(O)c4c(c3C2=O)C(=O)C(NCCc2c[nH]cn2)=C(NC(=O)/C(C)=C\C(=O)[C@@H]2C[C@@H]2[C@H](O)[C@@H](C)[C@@H](O)[C@@H](C)[C@H](OC(C)=O)[C@@H]1C)C4=O | 50 (≈ 61.1 µM) | 12 (≈ 14.7 µM) | 12 (≈ 14.7 µM) | 0.05 (≈ 0.0611 µM) | – | – | – | –
CO[C@H]1/C=C/O[C@@]2(C)Oc3c(C)c(O)c4c(c3C2=O)C(=O)C(NCC2CCCO2)=C(NC(=O)/C(C)=C\C(=O)[C@@H]2C[C@@H]2[C@H](O)[C@@H](C)[C@@H](O)[C@@H](C)[C@H](OC(C)=O)[C@@H]1C)C4=O (stereo partly drawn) | 6 (≈ 7.42 µM) | 12 (≈ 14.8 µM) | 25 (≈ 30.9 µM) | 0.005 (≈ 0.00618 µM) | – | – | – | –
CO[C@H]1/C=C/O[C@@]2(C)Oc3c(C)c(O)c4c(O)c(c(/C=N/N5CCN(C)CC5)c(O)c4c3C2=O)NC(=O)/C(C)=C\C=C\[C@H](C)[C@H](O)[C@@H](C)[C@@H](O)[C@@H](C)[C@H](OC(C)=O)[C@@H]1C [RIFAMPIN] | 6 (≈ 7.29 µM) | 12 (≈ 14.6 µM) | 25 (≈ 30.4 µM) | 0.025 (≈ 0.0304 µM) | – | – | – | –
CO[C@H]1/C=C/O[C@@]2(C)Oc3c(C)c(O)c4c(c3C2=O)C(=O)C(NCc2ccn(C)c2)=C(NC(=O)/C(C)=C\C(=O)[C@@H]2C[C@@H]2[C@H](O)[C@@H](C)[C@@H](O)[C@@H](C)[C@H](OC(C)=O)[C@@H]1C)C4=O | 12 (≈ 14.7 µM) | 12 (≈ 14.7 µM) | 12 (≈ 14.7 µM) | 0.005 (≈ 0.00611 µM) | – | – | – | –
CNC1=C2NC(=O)/C(C)=C\C(=O)[C@@H]3C[C@@H]3[C@H](O)[C@@H](C)[C@@H](O)[C@@H](C)[C@H](OC(C)=O)[C@H](C)[C@@H](OC)/C=C/O[C@@]3(C)Oc4c(C)c(O)c(c(c4C3=O)C1=O)C2=O | 50 (≈ 67.7 µM) | 12 (≈ 16.2 µM) | 25 (≈ 33.8 µM) | 0.005 (≈ 0.00677 µM) | – | – | – | –
CO[C@H]1/C=C/O[C@@]2(C)Oc3c(C)c(O)c4c(O)c(cc(O)c4c3C2=O)NC(=O)/C(C)=C\C=C\[C@H](C)[C@H](O)[C@@H](C)[C@@H](O)[C@@H](C)[C@H](OC(C)=O)[C@@H]1C [RIFAMYCIN] | 100 (≈ 143 µM) | 100 (≈ 143 µM) | 100 (≈ 143 µM) | < 0.005 | – | – | – | –
CO[C@H]1/C=C/O[C@@]2(C)Oc3c(C)c(O)c4c(c3C2=O)/C(=N/[C@@H]2CC[C@@H](O)O[C@H]2C)C=C(NC(=O)/C(C)=C\C(=O)[C@@H]2C[C@@H]2[C@H](O)[C@@H](C)[C@@H](O)[C@@H](C)[C@H](OC(C)=O)[C@@H]1C)C4=O | > 100 | > 100 | 100 (≈ 122 µM) | 0.025 (≈ 0.0304 µM) | – | – | – | –
COC(CCNC1=C2NC(=O)/C(C)=C\C(=O)[C@@H]3C[C@@H]3[C@H](O)[C@@H](C)[C@@H](O)[C@@H](C)[C@H](OC(C)=O)[C@H](C)[C@@H](OC)/C=C/O[C@@]3(C)Oc4c(C)c(O)c(c(c4C3=O)C1=O)C2=O)OC | 25 (≈ 30.2 µM) | 25 (≈ 30.2 µM) | 50 (≈ 60.5 µM) | 0.005 (≈ 0.00605 µM) | – | – | – | –
CO[C@H]1/C=C/O[C@@]2(C)Oc3c(C)c(O)c4c(c3C2=O)C(=O)C(NCCc2ccc(O)cc2)=C(NC(=O)/C(C)=C\C(=O)[C@@H]2C[C@@H]2[C@H](O)[C@@H](C)[C@@H](O)[C@@H](C)[C@H](OC(C)=O)[C@@H]1C)C4=O | > 100 | > 50 | > 100 | < 0.005 | – | – | – | –
CO[C@H]1/C=C/O[C@@]2(C)Oc3c(C)c(O)c4c(c3C2=O)C(=O)C(NCCCN2CCN(C)CC2)=C(NC(=O)/C(C)=C\C(=O)[C@@H]2C[C@@H]2[C@H](O)[C@@H](C)[C@@H](O)[C@@H](C)[C@H](OC(C)=O)[C@@H]1C)C4=O | 12 (≈ 13.9 µM) | 3 (≈ 3.47 µM) | 25 (≈ 28.9 µM) | 0.025 (≈ 0.0289 µM) | – | – | – | –
CO[C@H]1/C=C/O[C@@]2(C)Oc3c(C)c(O)c4c(c3C2=O)C(=O)C(NCCN2CCOCC2)=C(NC(=O)/C(C)=C\C(=O)[C@@H]2C[C@@H]2[C@H](O)[C@@H](C)[C@@H](O)[C@@H](C)[C@H](OC(C)=O)[C@@H]1C)C4=O | 12 (≈ 14.3 µM) | 12 (≈ 14.3 µM) | 50 (≈ 59.7 µM) | < 0.005 | Active | Stable | Active | Stable
CO[C@H]1/C=C/O[C@@]2(C)Oc3c(C)c(O)c4c(c3C2=O)C(=O)C(NCc2ccsc2)=C(NC(=O)/C(C)=C\C(=O)[C@@H]2C[C@@H]2[C@H](O)[C@@H](C)[C@@H](O)[C@@H](C)[C@H](OC(C)=O)[C@@H]1C)C4=O | 12 (≈ 14.6 µM) | 12 (≈ 14.6 µM) | 100 (≈ 122 µM) | < 0.005 | – | – | – | –
CO[C@H]1/C=C/O[C@@]2(C)Oc3c(C)c(O)c4c(c3C2=O)C(=O)C(NCc2ccncc2)=C(NC(=O)/C(C)=C\C(=O)[C@@H]2C[C@@H]2[C@H](O)[C@@H](C)[C@@H](O)[C@@H](C)[C@H](OC(C)=O)[C@@H]1C)C4=O | 25 (≈ 30.6 µM) | 12 (≈ 14.7 µM) | 100 (≈ 123 µM) | 0.005 (≈ 0.00613 µM) | – | – | – | –
COc1cc(CNC2=C3NC(=O)/C(C)=C\C(=O)[C@@H]4C[C@@H]4[C@H](O)[C@@H](C)[C@@H](O)[C@@H](C)[C@H](OC(C)=O)[C@H](C)[C@@H](OC)/C=C/O[C@@]4(C)Oc5c(C)c(O)c(c(c5C4=O)C2=O)C3=O)ccc1O | 100 (≈ 116 µM) | 100 (≈ 116 µM) | 100 (≈ 116 µM) | < 0.005 | – | – | – | –
CO[C@H]1/C=C/O[C@@]2(C)Oc3c(C)c(O)c4c(c3C2=O)C(=O)C(NCCN(C)C)=C(NC(=O)/C(C)=C\C(=O)[C@@H]2C[C@@H]2[C@H](O)[C@@H](C)[C@@H](O)[C@@H](C)[C@H](OC(C)=O)[C@@H]1C)C4=O | 6 (≈ 7.54 µM) | 12 (≈ 15.1 µM) | 25 (≈ 31.4 µM) | < 0.005 | – | – | – | –
CO[C@H]1/C=C/O[C@@]2(C)Oc3c(C)c(O)c4c(c3C2=O)C(=O)C(NCc2ccccn2)=C(NC(=O)/C(C)=C\C(=O)[C@@H]2C[C@@H]2[C@H](O)[C@@H](C)[C@@H](O)[C@@H](C)[C@H](OC(C)=O)[C@@H]1C)C4=O | 6 (≈ 7.35 µM) | 25 (≈ 30.6 µM) | 12 (≈ 14.7 µM) | < 0.005 | – | – | – | –
CO[C@H]1/C=C/O[C@@]2(C)Oc3c(C)c(O)c4c(c3C2=O)C(=O)C(NCC2CCCN(C)C2)=C(NC(=O)/C(C)=C\C(=O)[C@@H]2C[C@@H]2[C@H](O)[C@@H](C)[C@@H](O)[C@@H](C)[C@H](OC(C)=O)[C@@H]1C)C4=O (stereo partly drawn) | 12 (≈ 14.4 µM) | 12 (≈ 14.4 µM) | 12 (≈ 14.4 µM) | 0.025 (≈ 0.0299 µM) | – | – | – | –
CO[C@H]1/C=C/O[C@@]2(C)Oc3c(C)c(O)c4c(c3C2=O)C(=O)C(NCCCN(C)C)=C(NC(=O)/C(C)=C\C(=O)[C@@H]2C[C@@H]2[C@H](O)[C@@H](C)[C@@H](O)[C@@H](C)[C@H](OC(C)=O)[C@@H]1C)C4=O | 12 (≈ 14.8 µM) | 12 (≈ 14.8 µM) | 50 (≈ 61.7 µM) | 0.025 (≈ 0.0309 µM) | – | – | – | –
CO[C@H]1/C=C/O[C@@]2(C)Oc3c(C)c(O)c4c(c3C2=O)C(=O)C(NCc2ccc(N(C)C)cc2)=C(NC(=O)/C(C)=C\C(=O)[C@@H]2C[C@@H]2[C@H](O)[C@@H](C)[C@@H](O)[C@@H](C)[C@H](OC(C)=O)[C@@H]1C)C4=O | 23 (≈ 26.8 µM) | 12 (≈ 14 µM) | 12 (≈ 14 µM) | < 0.005 | – | – | – | –
CO[C@H]1/C=C/O[C@@]2(C)Oc3c(C)c(O)c4c(c3C2=O)C(=O)C(NCCCO)=C(NC(=O)/C(C)=C\C(=O)[C@@H]2C[C@@H]2[C@H](O)[C@@H](C)[C@@H](O)[C@@H](C)[C@H](OC(C)=O)[C@@H]1C)C4=O | 12 (≈ 15.3 µM) | 12 (≈ 15.3 µM) | 25 (≈ 31.9 µM) | 0.025 (≈ 0.0319 µM) | – | – | – | –
CO[C@H]1/C=C/O[C@@]2(C)Oc3c(C)c(O)c4c(c3C2=O)C(=O)C(N(C)C)=C(NC(=O)/C(C)=C\C(=O)[C@@H]2C[C@@H]2[C@H](O)[C@@H](C)[C@@H](O)[C@@H](C)[C@H](OC(C)=O)[C@@H]1C)C4=O | 50 (≈ 66.4 µM) | 100 (≈ 133 µM) | 100 (≈ 133 µM) | 0.025 (≈ 0.0332 µM) | – | – | – | –
